Screening data deposited in PubChem by several laboratories.
Shown are actives, neighbours in structure and some others; about 1.8% of the full set was active somewhere.
MT1-MMP act inh: inhibitors of human MT1-MMP activation; P50281; HT1080 RFP-PRO-GFP cells, GFP/RFP ratio fluorescence, overnight; percent of plate control window, DMSO zero; GFP/RFP ratio change, % at 20 µM; 360,000 compounds, 0.061% hits; AID 651647;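 active = GFP/RFP ratio change of at least 30% with cell ATP level not reduced by more than half and red fluorescence within 50% of control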
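system = RFP-PRO-GFP reporter HT1080 cells | dosing = 20 µM single dose, 1% DMSO | timing = overnight cell settling, then overnight compound exposure, 37 °C, 5% CO2 | read-out basis = GFP/RFP fluorescence ratio | controls = DMSO and RFP-L50D-GFP cell wells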
MsrA act: activators of bovine methionine sulfoxide reductase A; purified bovine MsrA, absorbance read-out; AID 602163; 360,000 compounds, 0.3% hits; activation, % at 10.6 µM; in the data active = activation above about 7.5%
MsrA inh: inhibits bovine methionine sulfoxide reductase A; purified bovine MsrA, absorbance read-out; inhibition, % at 15.5 µM; 360,000 compounds, 0.75% hits; AID 651718; in the data active = inhibition above about 4.5%
SKN-1 inh: blocks SKN-1 activity in C. elegans | AID 624304 | C. elegans VP596 Pgst-4::GFP/RFP ratio, acrylamide-induced, 24 h | 360,000 compounds, 0.49% hits | inhibition, % at 21.8 µM;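 active = interference check ratio from 0.5 to 1.5 plus GFP to RFP signal ratio inhibition reaching or exceeding a fixed threshold, cut at about 30% in these data, passing the limit was not always enough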
MIN6 prolif: inducers of beta-cell replication in MIN6 cells | proliferation, % at 10 µM | MIN6 cells proliferation, ATPlite luminescence, 48 h; cells starved in 0.2% serum; 100% = growth in 10% serum | 330,000 compounds, 0.29% hits;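 active = compounds whose signal lies at least 3.5 SD above the mean of all wells on their plate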
DAGLB inh: diacylglycerol lipase beta (human) inhibition. Q8NCG7. HEK293T DAGLB membrane lysate, EnzChek fluorogenic substrate. inhibition, % at 5.17 µM. 340,000 compounds, 0.059% hits. AID 504411; in the data active = inhibition above about 34%
Target sequence (Q8NCG7 whole entry, looked up): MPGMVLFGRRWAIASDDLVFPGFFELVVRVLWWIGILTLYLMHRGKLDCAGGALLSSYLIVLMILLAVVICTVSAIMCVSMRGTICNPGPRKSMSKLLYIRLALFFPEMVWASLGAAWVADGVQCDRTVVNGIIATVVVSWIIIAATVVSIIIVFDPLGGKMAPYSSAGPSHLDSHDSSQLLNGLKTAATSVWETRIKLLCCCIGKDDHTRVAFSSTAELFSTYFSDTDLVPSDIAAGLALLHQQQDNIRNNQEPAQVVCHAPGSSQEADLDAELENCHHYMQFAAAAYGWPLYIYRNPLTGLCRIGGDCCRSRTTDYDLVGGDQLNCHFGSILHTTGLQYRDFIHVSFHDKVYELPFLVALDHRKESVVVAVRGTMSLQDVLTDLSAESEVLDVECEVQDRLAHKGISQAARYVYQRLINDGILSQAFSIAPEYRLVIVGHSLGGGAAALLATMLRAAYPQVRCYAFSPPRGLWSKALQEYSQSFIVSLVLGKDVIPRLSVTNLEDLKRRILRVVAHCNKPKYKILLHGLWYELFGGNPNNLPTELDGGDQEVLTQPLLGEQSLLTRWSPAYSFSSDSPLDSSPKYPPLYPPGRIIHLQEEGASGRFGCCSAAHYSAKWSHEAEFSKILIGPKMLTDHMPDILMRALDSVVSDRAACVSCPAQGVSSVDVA
MsrA activ conf: confirmation of bovine methionine sulfoxide reductase A activators | shares compounds with MsrA act | purified bovine MsrA, absorbance read-out | activation, % at 10.6 µM | 1,000 compounds, 12% hits | AID 602270; in the data active = activation above about 4%;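 note: enzyme coupled to thioredoxin and thioredoxin reductase with NADPH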
Each line names hits and unclear results; the compound was inactive in the other large screens (follow-up assays come after a bar, where shown); ! = not active in a repeat.

CC1CCCC(C)N1/N=C/c1cc(Br)cc(Br)c1O (stereo not drawn)	MsrA act 9.2 | MsrA activ conf inactive
COc1ccccc1CC(=O)NCC1CCCO1 (stereo not drawn)	MsrA act 8.4 | MsrA activ conf inactive
CCOCCC(=O)Nc1ccc2c(c1)c(=O)n(C)n2-c1ccccc1F	MsrA act 10 (no result: MIN6 prolif, DAGLB inh) | MsrA activ conf inactive
Cn1nnnc1SCC(=O)N1CCc2ccccc21	MsrA act 16.6 | MsrA activ conf inactive
O=C(O)c1ccccc1NS(=O)(=O)c1cccc(-n2sc3ccccc3c2=O)c1	MsrA act 7.7 | MsrA activ conf inactive
O=C(COC(=O)c1cncc(Br)c1)NC12CC3CC(CC(C3)C1)C2	MsrA act 9.3 (no result: DAGLB inh) | MsrA activ conf inactive
O=C1Nc2c(Cl)cc(Cl)cc2C1=O	MsrA act 11.1 (no result: MIN6 prolif) | MsrA activ conf 7.0
CCCCn1c(CCC(=O)O)nc2c1c(=O)[nH]c(=O)n2CCC	none
Fc1cccc(Cl)c1CN1CCN(c2ncc(Cc3ccccc3)cn2)CC1	none (no result: MT1-MMP act inh, MsrA act, SKN-1 inh, MIN6 prolif, DAGLB inh)
FC(F)(F)c1cccc(-c2nc3nc(Cl)c(Cl)nc3[nH]2)c1	MsrA act 12 (no result: MsrA inh) | MsrA activ conf inactive
COc1ccc(N2CCN(C(c3nnnn3C3CCCC3)C(C)C)CC2)cc1 (stereo not drawn)	MsrA act 8.9 | MsrA activ conf inactive
Cc1cc(OCc2cc(C(=O)N(C)CCCN3CCOCC3)no2)cc(C)c1Cl	none
Nc1cc(C2CCCC2)nn1-c1ccccc1	MsrA act 9.1 | MsrA activ conf inactive
COCCCN1C(=O)C(CC(=O)NC2CCCCC2)CC(C(=O)N2CCOCC2)=C1C (stereo not drawn)	none (no result: MIN6 prolif)
CN1/C(=C\C(=O)Nc2ccc(Cl)cc2)C(C)(C)c2ccccc21	none
C#CC(C)(O)C1CC(CC(=O)O)C1(C)C (stereo not drawn)	MsrA act 10 (no result: MsrA inh, MIN6 prolif) | MsrA activ conf inactive
O=S(=O)(CS(=O)(=O)c1ccccc1Br)c1ccccc1Br	none (no result: MT1-MMP act inh, MsrA act, SKN-1 inh, MIN6 prolif, DAGLB inh)
C[C@H](CO)N1C[C@H](C)[C@@H](CN(C)Cc2ccccc2)OCCCC[C@H](C)Oc2ccc(N(C)C)cc2C1=O	MsrA act 8.7 (no result: MIN6 prolif) | MsrA activ conf inactive
Cn1c(=O)n(CC(=O)O)c(=O)c2c1nc1n2CCS1	MsrA act 8.5! | MsrA activ conf inactive
O=Nc1c(O)c2ccccc2c2ccccc12	MsrA act 20 (no result: MIN6 prolif) | MsrA activ conf 13
NC(=O)c1cc(S(=O)(=O)N2CCCC2)ccc1OCCOc1ccccc1F	MsrA act 11.0 | MsrA activ conf inactive
COc1ccc(CNC(=O)c2c(N)[nH]c(C(=O)c3ccccc3)c2-c2ccc3ccccc3c2)cc1OC	none (no result: MT1-MMP act inh, MsrA act, SKN-1 inh, MIN6 prolif, DAGLB inh)
N/C(=N\OC(=O)COc1ccc(Br)cc1)c1ccncc1	none
c1ccc(Nc2ccc(NCCc3c[nH]c4ccccc34)cc2)cc1	none (no result: MT1-MMP act inh, MsrA act, SKN-1 inh, MIN6 prolif, DAGLB inh)
C[C@@H]1CN([C@H](C)CO)C(=O)c2cc(Br)cnc2O[C@H]1CN(C)C(=O)c1ccc(F)cc1	none (no result: MT1-MMP act inh, MsrA act, SKN-1 inh, MIN6 prolif, DAGLB inh)
CCC(=O)Nc1ccc(C(=O)Nc2cccnc2)cc1	MsrA act 15 | MsrA activ conf inactive
S=C(NCc1ccccc1)N1CCc2ccccc2C1	MsrA act 9.5 | MsrA activ conf inactive
COC(=O)C1=C(C)NC2=C(C(=O)CCC2)C1c1cn(Cc2ccc(Cl)cc2Cl)nc1-c1ccccc1 (stereo not drawn)	none
Nc1nc(=S)ss1	MsrA act 38.1 (no result: MIN6 prolif) | MsrA activ conf 28.1
Nc1ccc(-c2cnc(N)c(C(=O)c3cccnc3)n2)cn1	none (no result: MsrA inh, MIN6 prolif)
COC(=O)c1[nH]c2c(c1C)C(=O)CC(c1cc(OC)ccc1OC)C2 (stereo not drawn)	MsrA act 9.9 | MsrA activ conf inactive
O=NN(CC(=O)NN=CC=Cc1ccccc1)CC(=O)NN=CC=Cc1ccccc1	none (no result: MIN6 prolif, DAGLB inh)
CCc1nc2ccc(C(=O)Nc3ccc(C(N)=O)cc3)cn2c1N(C)CCC(C)C	none (no result: MIN6 prolif, DAGLB inh)
Cc1cc(C)nc(N/N=C/c2cccc([N+](=O)[O-])c2)n1	MsrA act 10.3 (no result: DAGLB inh) | MsrA activ conf inactive
O=C(Nc1ccccc1)c1cc2ccccc2c(=O)s1	none
COCCCN=Cc1c(C)[nH]n(-c2ccc(Br)c(C)c2)c1=O	MsrA act 9.3 | MsrA activ conf inactive
Cc1cccc(N=C2C(=O)Nc3c(Cl)cccc32)c1	none
COc1ccc2[nH]c3c(c(=O)c2c1)CCCC3	none (no result: MIN6 prolif, DAGLB inh)
CCCc1cc2c(O)ccc(O)c2c(=O)o1	none (no result: MT1-MMP act inh, MsrA act, SKN-1 inh, MIN6 prolif, DAGLB inh)
CCOC(=O)C(=O)N(C)c1c(CC)nc2c(OCCC3CCCCC3)cccn12	MsrA act 8.2 (no result: MIN6 prolif, DAGLB inh) | MsrA activ conf inactive
COc1ccc(C(=O)NC(=S)NNC(=O)c2ccc(C)cc2)cc1	none
CCN(CC(=O)NCc1ccc(Cl)cc1)C(=O)c1ccc(C#N)cc1	MsrA act 15.6 | MsrA activ conf inactive
Cc1[nH]c(=O)c(C#N)c2c1COC(C)(C)C2	none (no result: MsrA inh)
CCOC(=O)c1c(N)sc2c1CCC(CC)C2 (stereo not drawn)	none
CN(C)C(=O)c1cccc(-c2cc(NC=O)c3ncc(-c4ccc(F)c(Cl)c4)n3c2)c1	MsrA act 9.3 (no result: MIN6 prolif, DAGLB inh) | MsrA activ conf inactive
CN(C)CCNC(=O)c1cccc(-c2cnc3c(NC=O)cc(-c4ccc(S(C)(=O)=O)cc4)cn23)c1	MsrA act 8.0 (no result: MIN6 prolif, DAGLB inh) | MsrA activ conf inactive
Cc1ccc(NC(=O)COC(=O)COc2ccc(Cl)cc2)c([N+](=O)[O-])c1	MsrA act 15.7 | MsrA activ conf inactive
O=C(Nc1c2c(nn1-c1ccc([N+](=O)[O-])cc1)CS(=O)(=O)C2)c1ccccc1F	MsrA act 7.9 | MsrA activ conf inactive
CC1(C)CC(=O)c2sc(NS(=O)(=O)c3cc(Cl)ccc3Cl)nc2C1	none
CSC1=NCCN1S(=O)(=O)c1ccc(NC(C)=O)cc1	MsrA act 21.3 | MsrA activ conf inactive
COc1cc(-c2csc(C)n2)ccc1O	none
CCCCC(=O)NNC(=S)NC(=O)c1cccc([N+](=O)[O-])c1	MsrA act 11.4 | MsrA activ conf inactive
O=C1Oc2ccccc2C(=O)/C1=C\N1CCN(c2ccccc2)CC1	none
Cc1ccc(C(=O)NC(=S)NNC(=O)CC#N)cc1	MsrA act 7.8 | MsrA activ conf 4.1
CCc1ccc(/C=C2/SC(=S)N(CCC(=O)NCCCN3CCOCC3)C2=O)cc1	none
COC(=O)C1=C(C)N(Cc2ccccc2C(F)(F)F)C(=NCc2ccc(OC)cc2)NC1c1ccc(Cl)cc1 (stereo not drawn)	none (no result: MT1-MMP act inh, MsrA act, SKN-1 inh, MIN6 prolif, DAGLB inh)
COc1ccc(C(=O)Nc2ccc(C(=O)Nc3cccnc3)cc2)cc1	none
C=CCN=C1NC(c2ccc(C(F)(F)F)cc2)C(C(=O)OC)=C(C)N1Cc1ccccc1C(F)(F)F (stereo not drawn)	none (no result: MT1-MMP act inh, MsrA act, SKN-1 inh, MIN6 prolif, DAGLB inh)
CC(C)Cc1c(O)nc(SCC(=O)N2CCCCCC2)[nH]c1=O	MsrA act 22 | MsrA activ conf inactive
COC(=O)CSc1nc(N)c(C#N)c(-c2ccco2)c1C#N	none
